Sampled rows, rich in hits. Any-hit rate of the full collection: about 1.5%.
AF4-AF9 inh: inhibitors of human MLL-AF4/AF9 interaction; P42568; inhibition, % at 10 µM; actives 0.47% (n = 350,000); AlphaScreen, biotin-AF4 peptide binding to FLAG-AF9;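 active = every replicate reaching a set inhibition limit, whatever the replicate mean, cut at about 25% in these data; inconclusive = mean inhibition reaches that limit but some replicates miss it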;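 note: 0% = plate neutral control median and 100% = total signal loss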
S100A4 inh HTS: inhibitors of human S100A4 binding to myosin IIA peptide | S100A4/TAMRA-MyoIIA peptide fluorescence polarization | inhibition, % at 10.7 µM | actives 0.14% (n = 360,000) | AID 652163;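 active = mean inhibition of at least 70% across replicates, with every replicate also reaching that level; inconclusive = mean inhibition reaches 70% but some replicates fall short; inactive = mean inhibition below 70%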
Target sequence (P26447 whole entry, looked up): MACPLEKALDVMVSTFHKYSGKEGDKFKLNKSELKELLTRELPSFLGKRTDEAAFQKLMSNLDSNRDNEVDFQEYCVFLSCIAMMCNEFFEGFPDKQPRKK
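System – human S100A4 monomer protein, biochemical binding assay · Buffer or medium – Calcium-containing HEPES buffer, pH 7.2 · Timing – 5 min between mix addition and reading · Also added – TAMRA-labelled myosin IIA heavy-chain peptide probe, 5 nM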
dFosB activator: enhances mouse delta FosB homodimer DNA binding; P13346; purified delta FosB, TAMRA-CDK5 oligo fluorescence polarization; percent of positive-control signal above neutral wells; activation, % at 25 µM; actives 0.99% (n = 340,000); AID 493131;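 active = mean activation above about 17%, with every replicate also reaching it, limit read from the data, passing the limit was not always enough; inconclusive = only one of the two conditions met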
Target sequence (P13346 whole entry, looked up): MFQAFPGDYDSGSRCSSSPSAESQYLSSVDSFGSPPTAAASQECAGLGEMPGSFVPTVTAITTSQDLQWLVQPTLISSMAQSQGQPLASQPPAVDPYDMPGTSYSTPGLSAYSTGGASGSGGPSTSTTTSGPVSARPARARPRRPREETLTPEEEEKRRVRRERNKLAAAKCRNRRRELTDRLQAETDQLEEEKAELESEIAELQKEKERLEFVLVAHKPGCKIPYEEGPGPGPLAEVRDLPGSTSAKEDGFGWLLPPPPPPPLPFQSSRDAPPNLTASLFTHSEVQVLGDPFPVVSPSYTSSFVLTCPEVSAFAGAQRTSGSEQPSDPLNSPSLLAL
RAD54 branch: blocks human RAD54 Holliday junction branch migration; FAM/BHQ fluorescence; inhibition, % at 10.4 µM; Q92698; actives 0.14% (n = 360,000);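 active = mean normalized replicate activity at least 40 and at least half of replicates scoring 40 or more; inconclusive = only one of the two criteria met; inactive = mean below 40 and under half of replicates reaching 40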;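 note: 0% = median of neutral control wells and 100% = median of positive control wells; inhibitors cause a drop in the FAM fluorescence signal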
RAD52 anneal inh: blocks human RAD52 DNA annealing; P43351; recombinant RAD52 DNA annealing, FRET fluorescence; inhibition, % at 18.7 µM; actives 0.46% (n = 360,000); AID 651710;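 active = every replicate showing at least 50% inhibition; inconclusive = mean inhibition at least 50% but not in every replicate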
The depositor's hits bear a star; i = inactive; u = inconclusive; x = no result shown; + = active, no number.

SMILES | AF4-AF9 inh | S100A4 inh HTS | dFosB activator | RAD54 branch | RAD52 anneal inh
COc1ccc(NC(=O)Nc2ccc3c(c2)C(=O)N([C@H](C)CO)C[C@@H](C)[C@H](CN(C)Cc2ccc4c(c2)OCO4)OCCCC[C@@H](C)O3)cc1 | 27* | 7 | x | 2 | 2
COc1ccc(OC)c(CN2CCN(C(=O)c3ccc(C)c(S(=O)(=O)Nc4ccccc4OC)c3)CC2)c1 | 33* | -2 | -1 | 26 | 1
COc1ccc(CN2CCOCC2)cc1OC | x | x | 0 | -11 | x
CCCC1=Nc2cc(C(=O)NCCCN3CCN(C)CC3)ccc2Sc2ccccc21 | 17 | 4 | 10 | 2 | 47
CSc1ccccc1OCc1cc(C(=O)NCCN2CCCc3ccccc32)no1 | 1 | 95* | -12 | x | -16
CN(C)CC#Cc1ccc([C@@H]2[C@H](CO)N3CCCCN(CC4CC4)C[C@@H]23)cc1 | 27* | 0 | x | -3 | 58*
CO[C@H]1CN(C)C(=O)c2ccc(NC(=O)Nc3cc(Cl)cc(Cl)c3)cc2OC[C@@H](C)NC[C@@H]1C | 6 | -8 | x | -1 | 52*
CCOc1cc(/C=C2\CCCc3c2nc2ccccc2c3C(=O)O)ccc1OC | 4 | 80* | -5 | -159 | i
COc1cccc(-c2ccc3n(c2=O)C[C@H]2[C@H](CO)[C@@H](C(=O)NC4CCCC4)N[C@@H]32)c1 | 0 | 4 | x | 2 | -2
C[C@@H]1CN([C@@H](C)CO)C(=O)Cc2cc(NS(=O)(=O)c3ccccc3)ccc2O[C@H]1CN(C)CC1CC1 | 1 | -4 | x | -7 | 4
CN(C)c1ccc(CNc2ccc3c(c2)ncn3C(C)(C)C)cc1 | 35* | 3 | -5 | 1 | -14
CC(C)(C)C(=O)Nc1nc2c(s1)CN(Cc1ccccc1)CC2 | 6 | -10 | 4 | x | -40
c1cc(-c2ccc(C3[C@H]4CNC[C@@H]3N4CC3CCCCC3)cc2)ccn1 (stereo partly specified) | 29* | -5 | x | x | -14
COc1ccc(C#Cc2ccc3c(c2)[C@H]2[C@H](CCN2S(=O)(=O)c2cccc(OC)c2)[C@H](CO)N3C)cc1 | 2 | -2 | x | 8 | 62*
CC(C)NC(=O)Nc1cccc2c1O[C@@H](CN(C)S(=O)(=O)c1cccs1)[C@@H](C)CN([C@@H](C)CO)C2=O | -1 | 5 | x | -7 | -3
COCCCNc1nc(-c2ccc(Cl)cc2)nc2ccccc12 | -10 | -1 | -19 | 5 | -4
O=C(CCCN1C(=O)/C(=C/c2cccc(Br)c2)SC1=S)Nc1cccnc1 | 0 | 4 | 22* | 5 | -24
CCN1CCN(CCCN(Cc2ccco2)C(=S)Nc2ccc(Cl)c(C)c2)CC1 | 7 | -3 | 3 | x | 0
CC1=NN(c2ccccc2)C(=O)/C1=C\C=C1\N(C)c2ccccc2C1(C)C | x | x | -4 | x | x
COc1cc(/C=C2\SC(=S)N(c3cccnc3)C2=O)ccc1O | -1 | -5 | 4 | x | -106
COc1ccc(/C=N/NC(=O)CCSc2nc3ccccc3s2)cc1OC | 5 | -4 | 0 | 6 | -8
Cn1c(=O)c2ncn(CC(=O)Nc3cccc(-c4nc5ccccc5s4)c3)c2n(C)c1=O | x | x | 78* | 2 | x
Cc1ccc(S(=O)(=O)N(C)C[C@H]2OCCCC[C@H](C)Oc3ccc(NS(=O)(=O)c4cccs4)cc3C(=O)N([C@H](C)CO)C[C@H]2C)cc1 | 0 | -1 | x | -12 | -23
Nc1ccc(Cn2ccc3c4c(N)nc(N)nc4ccc32)cc1 | 1 | -8 | 158* | x | 35
CN1/C(=C\C=C2/C(=O)Oc3ccccc3C2=O)C(C)(C)c2ccccc21 | -1 | 178* | x | x | -330
SMILES | AF4-AF9 inh | S100A4 inh HTS | dFosB activator | RAD54 branch | RAD52 anneal inh
C[C@H](CO)N1C[C@H](C)[C@H](CN(C)Cc2ccc3c(c2)OCO3)OCc2cnnn2CCCC1=O | -1 | 1 | x | 5 | 2
O=C(C[C@@H]1CC[C@@H]2[C@H](COC[C@H](O)CN2C(=O)Nc2ccccc2)O1)NCc1ccncn1 | 0 | 7 | x | 2 | -4
Cc1cccc(C(=O)NC(=S)Nc2ccc3[nH]c(=O)[nH]c3c2)c1 | -2 | 0 | 13 | x | -5
COc1ccc(Cn2c(SCc3ccc(C)cc3)nc3cc(OC)c(OC)cc3c2=N)cc1Cl | x | x | 59* | -3 | x
COc1ccc2c3c(n(C)c2c1)[C@H](CO)N(Cc1nccs1)CC31CN(C)C1 | 3 | x | x | x | x
COc1cccc(-c2ccc(C3[C@@H]4CN(S(=O)(=O)c5ccccc5)C[C@H]3N4)cc2)c1 (stereo partly specified) | 3 | -7 | x | x | 47
C[N+]1=C(/C=C/Nc2ccccc2Cl)C(C)(C)c2ccccc21 | x | x | -9 | -12 | x
COc1ccc(CN(C)C[C@@H]2Oc3ccc(NC(=O)Nc4c(C)noc4C)cc3C(=O)N([C@H](C)CO)C[C@H]2C)cc1 | -2 | 16 | x | 56* | 0
CN(C)C(=O)c1cccc(-c2ccccc2[C@@H]2[C@@H](C#N)N(C(=O)C3CCCC3)[C@H]2CO)c1 | -3 | 3 | x | x | -9
CN(C)CCCN1c2ccccc2Sc2ccc(C(F)(F)F)cc21 | 21 | 1 | 0 | 18 | 48
Cc1noc(C)c1NC(=O)N(C)C[C@H]1Oc2c(NC(=O)CCCCCC(=O)Nc3ccccc3N)cccc2C(=O)N([C@H](C)CO)C[C@@H]1C | 0 | 1 | x | x | -11
CCN(CC)c1ccc(N=C2C=CC(=O)C=C2NC(C)=O)cc1 | -5 | 127* | x | -11 | -36
O=C(CSc1ncc(-c2ccc(F)cc2)n1Cc1ccco1)Nc1ccc2c(c1)OCO2 | x | x | -12 | -6 | x
CC(=O)Nc1ccc(C=NNc2nnc(NN=Cc3ccc(NC(C)=O)cc3)c3ccccc23)cc1 | 0 | 72* | -1 | x | -15
CCCc1nnc(NC(=O)CCN2C(=O)c3ccccc3C2=O)s1 | x | x | 19* | 2 | x
O=C1c2ccccc2C(=O)c2c1cccc2N(CCO)CCO | 28* | -7 | 0 | 12 | -52
CC(C)(C)c1ccc(C(=O)NCCC(=O)NC2=NCCS2)cc1 | 29* | 0 | -13 | -7 | -8
C[C@@H]1CCCCO[C@H](CN(C)S(=O)(=O)c2cccs2)[C@H](C)CN([C@@H](C)CO)C(=O)c2cc(NC(=O)c3ccncc3)ccc2O1 | 0 | -9 | x | -4 | -14

Bioassay records (PubChem)
